# STAT1 activator: activators of IFN-gamma induced STAT1 signaling; NIH 3T3 STAT1-luciferase reporter, luminescence; 100% = IFN-gamma alone, no compound; activation (% of control), % at 5.5 µM; 200,000 compounds, 2.6% hits;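 active means activation above the screen-wide mean activation plus 3 SD, cut at about 130% in these data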;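 further: raw ratio to IFN-gamma control signal so 100% means no change and 0% no light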
# STAT1 blocker: inhibitors of IFN-gamma induced STAT1 signaling | inhibition, % at 5.5 µM | NIH 3T3 STAT1-luciferase reporter, luminescence | 200,000 compounds, 0.35% hits;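 active means inhibition above a set limit, the mean inhibition across all tested compounds plus 3 SD, cut at about 34% in these data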;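 further: 0% = IFN-gamma with DMSO and 100% = IFN-gamma with 300 µM nifuroxazide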
# APP 5'UTR act: APP 5'UTR luciferase reporter activation | SH-SY5Y APP 5'UTR luciferase reporter, luminescence; zero percent = DMSO vehicle wells | activation, % at 2 µM | 190,000 compounds, 1% hits;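 active means activation above a set limit, based on mean plus 3 SD of controls, cut at about 140% in these data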
# STAT3 activator: STAT3 signaling activation. AID 871. activation (% of control), % at 5.6 µM. 190,000 compounds, 0.91% hits. U3A cells, IL-6 STAT3-luciferase reporter, luminescence; 100% = signal with IL-6 EC80 alone;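 active means activation above the screen-wide mean of compound activation plus 3 SD, cut at about 130% in these data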;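 further: 0% = background luminescence of wells with medium and substrate only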
#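 Detection: reporter luminescence signal / Assay system: STAT1-lacking human U3A cells, STAT3 luciferase reporter / Incubation: compound pre-incubation 1 h before IL-6, then 6 h stimulation at 37 °C / Control set: IL-6-only high control / Read-out: % activation relative to IL-6 control / Probe or stimulus: Interleukin-6, 33 ng/mL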
# NF-kB expr up: raises NF-kB expression in human neuronal cells; NF-kB reporter expression; active compounds read high; fold change at 12.5 µM; 190,000 compounds, 1.6% hits; in the data active means fold change above about 3.3
# STAT3 inh: inhibitors of IL-6 induced STAT3 signaling. U3A cells, IL-6 STAT3-luciferase reporter, luminescence; host cell line lacks STAT1. inhibition, % at 5.5 µM. 190,000 compounds, 0.89% hits. AID 862;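 active means inhibition above the mean inhibition across all screened compounds plus 3 SD, cut at about 44% in these data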;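 further: 0% = DMSO only wells and 100% = 100 µM nifuroxazide control wells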
# * marks the source's active call; other numbers are inactive results. Only some compounds are listed: those with a hit (about 5.1% of all), similar ones and a draw of the others.
SMILES,STAT1 activator,STAT1 blocker,APP 5'UTR act,STAT3 activator,NF-kB expr up,STAT3 inh
O=C(O)c1ccc(Nc2nc(-c3cc4ccccc4oc3=O)cs2)cc1O,110,-11,-5,104,0.66,-5
CSc1ccccc1NC(=O)c1cc2ncc(Br)cn2n1,142*,-49,73,91,1.5,18
COc1ccc(C(=O)Nc2ccc(/C(C)=N/NC(=O)c3ccccc3O)cc2)cc1OC,129*,-32,13,103,0.77,0
Oc1ccccc1NCC(O)Cn1ccc2ccccc21 (configuration not stated),102,-2,12,135*,0.91,-35
CCn1c(COc2cccc(C)c2)nc2ccccc21,105,-5,1,83,1.4,23
COc1ccc2c(c1)sc1nc(-c3ccccc3)cn12,34,71*,-87,15,0.63,106*
CCc1cc(C(=O)NNC(=S)Nc2cccc(C)c2)cs1,114,-12,162*,97,2.8,6
CCOC(=O)c1sc(-c2ccccn2)nc1C,128,-31,67,124,2,-27
O=C(CSc1nnc(-c2cccs2)o1)Nc1cccc(S(=O)(=O)N2CCCCC2)c1,98,3,16,104,1.3,-8
CCOC(=O)c1c(C)oc2c1c1c(c3ccccc32)OCN(Cc2cccnc2)C1,106,-7,77,126,4.7*,-26
Cn1ccnc1SCc1cn2ccccc2n1,144*,-48,242*,103,1.7,3
Cn1nnc2cc(C(=O)Nc3ccccc3)ccc21,130*,-34,28,83,1.8,23
CCn1cnc2cc(NC(=O)c3ccco3)ccc21,135*,-33,53,98,2.9,6
Cc1ccc(OCCOc2cccc(Br)c2)c([N+](=O)[O-])n1,132*,-35,54,104,2.5,-4
COc1ccc(C(=O)/C=C(\C)Nc2ccc3c(c2)OCO3)cc1,111,-12,46,104,2.7,7
Nc1nc2c(F)c(F)c(F)cc2s1,104,-6,1,95,0.98,12
CCCNc1ncnc2c1cnn2-c1ccc(OC)cc1,156*,-62,193*,77,5.9*,34
COc1ccc(C(=O)Nn2c(SCc3cccc([N+](=O)[O-])c3)nc3ccccc3c2=O)cc1,144*,-49,94,96,0.86,7
Cc1ccc(SCCC(=O)Nc2cccnc2)cc1,99,1,25,104,1.2,1
O=C(CCl)N(c1ccc(Cl)cc1)c1c[nH]c2ccccc12,79,23,-18,75,1,34
C=CCN(C(=O)CSC1=NC(=O)CN1C(C)=O)c1nc(C)c(-c2ccccc2)s1,103,-4,35,106,2.3,-3
O/N=C1\CCCc2ccc(Cl)cc21,95,5,5,93,1.1,8
CSc1nsc(N/N=C/c2ccc3c(c2)OCO3)c1C#N,150*,-54,168*,94,3.9*,14
COc1ccc(/C(C)=N/NC(=O)C2CC2)cc1,104,-6,10,103,1.2,1
COc1ccc(/C=N/Nc2nncc3ccccc23)c(OC)c1,147*,-52,59,89,2.6,16
SMILES,STAT1 activator,STAT1 blocker,APP 5'UTR act,STAT3 activator,NF-kB expr up,STAT3 inh
COC(=O)c1cc(CNC(=O)c2cccc(Cl)c2Cl)ccc1OC,104,-5,-6,103,0.97,-2
O=C(Nn1c(SCc2cccc([N+](=O)[O-])c2)nc2ccccc2c1=O)c1ccccc1,150*,-56,119,121,0.96,-18
CCN=c1scc(-c2ccc(F)cc2)n1/N=C/c1ccccn1,138*,-41,107,85,5*,24
CSc1nn2cc(CCN3CCOCC3)c(-c3ccc(F)cc3)nc2c1C#N,91,10,-15,101,1,4
Cc1cc(C)c(NC(=O)CO/N=C2\CCCc3nonc32)c(C)c1,93,8,-9,96,1.2,5
O=C(O)c1ccc(-c2ccccc2Cl)o1,98,3,0,100,0.96,2
C#CCSc1nc(-c2cccs2)ccc1C#N,102,-2,-9,112,1,-12
O=C(c1cc(-c2cccc(O)c2)on1)N1CCCCC1,85,14,196*,68,6*,39
CC1CCN(c2nc3ccc(C(=O)N4CCN(Cc5ccccc5)CC4)cc3s2)CC1,130*,-33,59,98,1.4,11
Cc1cc(C)c2cc3c(N)c(C(=O)N4CCc5ccccc5C4)sc3nc2c1,102,-3,0,99,1,3
CCc1ccc(OCc2cnc(Cl)s2)cc1,131*,-33,6,94,1.5,9
COc1ccc(C2=NN(C(C#N)c3ccc(OC)c(OC)c3)C(c3ccccc3)C2)cc1 (configuration not stated),124,-27,155*,103,6.1*,0
COc1ccc(S(=O)(=O)NCCOc2cccc3cccnc23)cc1OC,129*,-31,6,104,1.1,-3
O=C(CSc1ncnc2ccccc12)c1ccc2c(c1)OCCO2,123,-25,125,86,2.2,15
Cc1ccc(/C=N/Nc2ccc(C(=O)O)cc2)o1,125,-27,125,122,3,-22
Cc1cc(C(=O)NCCc2ccccc2)ccc1[N+](=O)[O-],134*,-38,85,106,2.2,-2
O=c1c2c(nc3cc(-c4ccc(Cl)cc4)[nH]n13)CCS2,107,-8,87,101,1.9,-6
CCOc1ccccc1NC(=O)CCCN1C(=S)NC(C)(C)CC1C (configuration not stated),98,2,12,108,0.97,-12
COCCn1c(C)cc(C(=O)COC(=O)c2cncc(Br)c2)c1C,136*,-40,47,103,1.9,0
Cc1cc(Nc2ccc(F)cc2F)n2nc(C)nc2n1,96,5,-27,105,1.1,-5
Cc1c(C(=O)OCCOC(C)C)[nH]c2c1C(=O)CC(c1ccco1)C2 (configuration not stated),110,-9,-96,126,3.5*,-32
Cc1ccc(N2C(=O)C(NC(=O)c3ccccc3)(C(F)(F)F)C3=C2CC(C)(C)CC3=O)cc1 (configuration not stated),99,1,-11,108,14*,-12
c1ccc2c(c1)CCN(c1nc3ccccc3n3cnnc13)C2,98,2,-3,132,0.97,-34
COn1c(-n2nc(C)cc2C)nc2ccccc2c1=O,100,0,-5,103,1.1,2
Cc1ccc(-c2cn3c(n2)SCC3)cc1,141*,-45,107,82,4.1*,23
Nc1c(C(=O)c2ccccc2)sc2snc(SCC(=O)c3ccccc3)c12,106,-14,38,104,1.3,4
Cc1ncc(CO)c(/C=N/N=C/c2ccccc2O)c1O,110,-10,64,109,3.6*,-4
CCOC(=O)CSc1nc(-c2ccccc2)ns1,102,-3,-3,86,1.2,23
c1ccc(-c2nc3cc4ccccc4cc3[nH]2)nc1,60,44*,157*,28,2.8,86*
